Most compounds without a hit are left out; they make up all but 2.3% or so of the library.
OXTR agonist: human OXTR agonists, primary screen, fluorescence, CHO-OTR cells, Fluo-8 calcium | Oxytocin receptor (Homo sapiens), P30559 | Fluo-8 calcium fluorescence; normalized: DMSO 0%, oxytocin 100% | activation, % at 3 µM | hit rate 0.32% among 320,000 | AID 2435, 2010;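 active = activation above the mean of all tested compounds plus 3 SD, cutoff set per screening run, cut at about 20% in these data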;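 note: peak over basal fluorescence ratio from a 100 s FLIPR kinetic read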
Target sequence (P30559 whole entry, looked up): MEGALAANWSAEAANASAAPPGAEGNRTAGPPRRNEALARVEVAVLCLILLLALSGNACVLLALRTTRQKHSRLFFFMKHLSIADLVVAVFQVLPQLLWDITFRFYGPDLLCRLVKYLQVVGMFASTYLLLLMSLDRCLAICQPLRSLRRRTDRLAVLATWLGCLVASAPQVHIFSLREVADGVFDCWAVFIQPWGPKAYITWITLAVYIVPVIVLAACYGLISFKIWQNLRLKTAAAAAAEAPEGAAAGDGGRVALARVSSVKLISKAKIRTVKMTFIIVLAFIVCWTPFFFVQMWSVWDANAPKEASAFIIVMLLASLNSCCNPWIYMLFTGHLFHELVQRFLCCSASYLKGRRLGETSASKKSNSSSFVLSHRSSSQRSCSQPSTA
TAAR1 ag: human TAAR1 agonists, primary screen, Fluo-8 calcium fluorescence, CHO RD-HGA16 cells; vehicle wells 0%, saturating PEA agonist 100%; activation, % at 3 µM; hit rate 0.99% among 360,000; AID 624467, 2012;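 active = activation above the mean activation of all test compounds in the run plus 3 SD, cut at about 38% in these data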
Target sequence (Q96RJ0 whole entry, looked up): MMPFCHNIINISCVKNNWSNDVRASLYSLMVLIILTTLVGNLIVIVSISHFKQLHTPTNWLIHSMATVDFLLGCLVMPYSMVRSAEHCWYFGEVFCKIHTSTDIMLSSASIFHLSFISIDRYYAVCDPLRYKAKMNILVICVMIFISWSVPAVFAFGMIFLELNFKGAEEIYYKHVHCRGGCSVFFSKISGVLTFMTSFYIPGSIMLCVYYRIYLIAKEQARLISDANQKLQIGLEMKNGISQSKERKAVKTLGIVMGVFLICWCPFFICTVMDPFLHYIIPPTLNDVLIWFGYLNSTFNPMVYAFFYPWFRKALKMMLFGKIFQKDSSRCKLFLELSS
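Benchmarks: low control DMSO, high control PEA (EC100); System: CHO RD-HGA16 cells carrying human TAAR1 plus Gα16; Detection: Fluo-8 fluorescence, 5 s baseline then 140 s kinetic read; Schedule: 17-24 h plating, Fluo-8 75 min 37 °C, 30 min RT; Read-out basis: % activation from peak over basal fluorescence ratio, DMSO-to-PEA scaled.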
OXTR potentiator: human OXTR potentiators, primary screen, fluorescence, CHO-OTR cells, Fluo-8 calcium; AID 2445, 2010; hit rate 0.061% among 320,000; Oxytocin receptor (Homo sapiens), P30559; Fluo-8 calcium fluorescence, potentiator mode; 0% = oxytocin EC15, 100% = EC100; activation, % at 3 µM;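 active = activation above that plate's cutoff, the mean activation of tested compounds plus 3 SD, cut at about 6.6% in these data, passing the limit was not always enough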
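Material: CHO-OTR cells, human receptor; compound dosing: single dose, 3.0 µM nominal final compound concentration; schedule: 6 min compound pre-incubation at room temperature, 100 s kinetic read; measured by: kinetic Fluo-8 calcium fluorescence; read-out basis: % activation vs EC15 and EC100 oxytocin; controls: EC15 oxytocin alone as 0%, 75 nM oxytocin as 100%; replicates: singlicate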
V1aR counter: agonists of human V1a receptor, primary screen, counter-screen for OXTR agonist project, fluorescence, CHO-V1R cells; AID 2797, 2010; Vasopressin V1a receptor (Homo sapiens), P37288; activation, % at 3 µM; hit rate 0.25% among 320,000; Fluo-8 calcium fluorescence, agonist mode; 0% DMSO, 100% 3 nM vasopressin;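 active = activation above the mean activation of all tested compounds plus 3 SD, per screening run, cut at about 20% in these data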;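 note: signal is peak over basal fluorescence ratio across a 100 second FLIPR read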
TAAR1 antag: human TAAR1 antagonists, primary screen, Fluo-8 calcium fluorescence, CHO RD-HGA16 cells. Trace amine-associated receptor 1 (Homo sapiens), Q96RJ0. antagonist. inhibition, % at 3 µM. hit rate 1.5% among 360,000. AID 624466, 2012;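 active = inhibition above a per-plate cutoff, the mean inhibition of test compounds on that plate plus 3 SD, cut at about 49% in these data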
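System: CHO RD-HGA16 cells bearing hTAAR1. Reagent: EC80 β-phenethylamine stimulus. Schedule: seeding 17-24 h prior, 75-min 37 °C, 30-min RT dye loading. Signal: Fluo-8 intracellular calcium dye fluorescence, real-time kinetic reads. Read-out: % inhibition from peak post-agonist over basal fluorescence ratio. Benchmarks: vehicle wells and EC80 agonist wells. Replicates: n of 1.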
Of the large screens only hits and unclear results are named; the others gave an inactive call; ! = a repeat was not active.

CCC1(c2ccc(F)cc2)NC(=O)N(CC(=O)N2CCc3ccccc32)C1=O (stereo not drawn)	OXTR agonist 29, TAAR1 ag 68, V1aR counter 27
O=C1OC[C@@H]2CCCN2C(=O)[C@@H](CC(=O)N(CCO)Cc2ccccc2)C/C=C\C[C@@H]1Cc1ccc(F)cc1	TAAR1 antag 54
CCN(C[C@H]1N[C@@](C)(C(=O)OC)[C@H]2C(=O)N(Cc3ccccc3)C(=O)[C@@H]12)C(=O)c1ccc(C(C)(C)C)cc1	TAAR1 antag 51
O=[N+]([O-])c1cc(F)cc(F)c1Nc1ccc(F)cc1	none (no result: OXTR agonist, OXTR potentiator, V1aR counter)
CC(C)C[C@@H](CN1CCC[C@@H]1CN1C(=O)C(=O)NC[C@@H]1Cc1ccccc1)N1C[C@H](Cc2ccccc2)N(CC2CCCCC2)C(=O)C1=O	none (no result: OXTR agonist, OXTR potentiator, V1aR counter)
C=CCC[C@@H](Cc1ccc(F)cc1)C(=O)OC[C@H](Cc1c[nH]c2ccccc12)NC(=O)[C@@H](CC=C)CC(=O)N[C@H](CO)Cc1ccccc1	TAAR1 antag 55
C/C(=N\NC(=O)c1ccc(N/N=C(\C)c2ccc(O)cc2)cc1)c1ccc(O)cc1	TAAR1 antag 56
N#C/C=C(/N)N1CCN(c2ccc(Cl)c(Cl)c2)CC1	TAAR1 ag 38
CCOC(=O)CN(c1ccccn1)S(=O)(=O)c1ccc(OC)cc1	none
O=C(CNC(=O)c1ccc(F)cc1)N/N=C/c1cc(Br)ccc1OCc1ccccc1	none
CN(C)C(CNC(=O)c1ccc(C2SCCS2)cc1)c1ccccc1 (stereo not drawn)	TAAR1 ag 38
Cc1ccc(S(=O)(=O)N2CC3(O)CN(C(=O)OC(C)C)N(C(=O)OC(C)C)CC3(OC(=O)NCc3ccccc3)C2)cc1 (stereo not drawn)	TAAR1 antag 60 (no result: OXTR agonist, OXTR potentiator, V1aR counter)
CCc1ccc(/C=N/NC(=O)c2ccccn2)cc1	none
CC1CCCN(CC(O)COC(c2ccccc2)c2ccccc2)C1 (stereo not drawn)	none
COc1ccc(CN2C(=O)C(CC(=O)NC3CC3)CC(C(=O)N3CCOCC3)=C2C)cc1 (stereo not drawn)	none (no result: OXTR agonist, OXTR potentiator, V1aR counter)
Cc1cnc(NC(=O)Nc2ccc(Cl)cc2)s1	TAAR1 ag 40
O=C(NCCc1cccs1)C1CCC(=O)N(CCc2cccc(F)c2)C1 (stereo not drawn)	TAAR1 ag 42
COc1ccccc1CNC(=O)COc1ccccc1C(=O)c1cnn(-c2ccccc2)c1	TAAR1 antag 57
O=C(/C=C(\Nc1cccc(Cl)c1)c1ccccc1)c1ccccc1	none (no result: OXTR agonist, OXTR potentiator, V1aR counter)
O=C(C(=O)N1CCC(CNS(=O)(=O)c2cccc3ccccc23)CC1)c1cccs1	none (no result: OXTR agonist, OXTR potentiator, V1aR counter)
CCNC(=O)c1cc2c(c(-c3cccc(-c4cc5ccccc5o4)c3)n1)[C@H](CCO)N(C(=O)NC(C)C)C2	TAAR1 antag 56 (no result: OXTR agonist, OXTR potentiator, V1aR counter)
COCCS(=O)(=O)N(Cc1ccc(Br)cc1)[C@@H](C)C(=O)OC	none (no result: OXTR agonist, OXTR potentiator, V1aR counter)
CC(C)(C)[C@H]1COC(=O)[C@@H](Cc2ccc(F)cc2)C/C=C\C[C@@H](CC(=O)N[C@@H](CO)Cc2ccccc2)C(=O)N1	TAAR1 antag 58
COc1cc(OC)cc(N(C(=O)CNC(=O)c2ccco2)C(C(=O)NCC2CCCO2)c2ccccc2)c1 (stereo not drawn)	TAAR1 antag 52
CC(C)(C)NC(=O)C1c2ccccc2OCC(=O)N1CCc1ccccc1 (stereo not drawn)	none (no result: OXTR agonist, OXTR potentiator, V1aR counter)
CCCCCc1c(-c2ccc(Cl)cc2)ncn1CCc1ccccc1OC	none (no result: OXTR agonist, OXTR potentiator, V1aR counter)
Cc1nc2ccc(S(=O)(=O)Nc3cccc(-c4nc5cccnc5s4)c3C)cc2s1	TAAR1 antag 59
Cc1ccc(CSCC2Nc3ccc(C(=O)N4CCN(c5cccc(C)c5)C(C)C4)cc3NC2=O)cc1 (stereo not drawn)	none (no result: TAAR1 ag, TAAR1 antag)
O=C1N[C@@H](Cc2c[nH]c3ccccc23)COC(=O)[C@@H](Cc2ccc(F)cc2)C/C=C\C[C@H]1CC(=O)N(CCO)Cc1ccccc1	TAAR1 antag 55
NC(c1csc(NC(=O)Nc2ccc(OC(F)(F)F)cc2)n1)C1CCCCC1 (stereo not drawn)	TAAR1 ag 47 (no result: OXTR agonist, OXTR potentiator, V1aR counter)
COc1ccc(N2CCN(Cc3nc(-c4ccc(Cl)cc4Cl)no3)CC2)cc1	none
OC(c1ccc(-c2ccccc2)cc1)c1ncc(-c2ccccc2F)[nH]1 (stereo not drawn)	none (no result: OXTR agonist, OXTR potentiator, V1aR counter)
CCOc1cc(CNCCc2ccc(S(N)(=O)=O)cc2)cc(Cl)c1OCc1ccccc1	OXTR agonist 37, V1aR counter 22 (no result: TAAR1 ag, TAAR1 antag)
COc1ccc(-c2cc(C(=O)N3CCN(c4ccccc4F)CC3)c3ccccc3n2)c(OC)c1	none
O=C(C[n+]1cc(-c2ccccc2)n2c1CCC2)Nc1nc(-c2ccccc2)cs1	none
O=C1NC(=S)SC1=Cc1ccccc1Cl	none (no result: OXTR agonist, OXTR potentiator, V1aR counter)
O=C(CSc1nc2nn(-c3ccccc3)c(=O)c-2c2n1CCCCC2)NCCCc1ccccc1	none
O=S1(=O)N[C@H](Cc2ccccc2)COc2cccc(F)c21	none (no result: OXTR agonist, OXTR potentiator, V1aR counter)
CC(C)c1ccc2c(c1)CC[C@H]1[C@](C)(CN)CCC[C@]21C	TAAR1 ag 38! (no result: OXTR agonist, OXTR potentiator, V1aR counter)
COc1cccc(CNC(=S)Nc2ccc3c(c2)c(=O)n(C)n3Cc2ccc(F)cc2)c1	none (no result: OXTR agonist, OXTR potentiator, V1aR counter)
C=CCn1c(CSCc2ccc(C)cc2)nnc1SCC(=O)NCc1ccccc1	TAAR1 antag 50
Cc1ccc(NC(=O)c2cc(-c3cccs3)nc3ccccc23)nc1	TAAR1 antag 53
O=C(CNC(=O)c1ccccn1)N/N=C/c1ccccc1	TAAR1 ag 40
CCCCNc1cccc2c1S(=O)(=O)N[C@H](C)CO2	none (no result: OXTR agonist, OXTR potentiator, V1aR counter)
COc1cccc(CN2CCC(C(=O)Nc3ccc(-c4cccc(C)c4)cc3)CC2)c1O	TAAR1 ag 38
O=C1CCC/C(=N/NC(=O)c2sc3ccccc3c2Cl)C1	V1aR counter 32
O=C(CSc1ncccc1C(=O)O)NCCC1=CCCCC1	TAAR1 ag 96, TAAR1 antag 77
COc1ccc(-c2csc(C(O)c3ccc(OC)cc3)n2)cc1 (stereo not drawn)	none (no result: OXTR agonist, OXTR potentiator, V1aR counter)
Cc1ccc(-n2c(N)c(C#N)c(-c3ccc(Cl)cc3)c(C#N)c2=O)cc1	OXTR agonist 29, V1aR counter 24
CCCOc1c(OC)cccc1C1CC(=O)Nc2cc3c(cc21)OCO3 (stereo not drawn)	none
CC(=O)Nc1cccc(NC(=O)CSc2ncc(-c3ccc(Cl)cc3)n2Cc2ccco2)c1	TAAR1 antag 85

Screening data deposited in PubChem BioAssay by The Scripps Research Institute Molecular Screening Center.
